From PubChem
Most compounds without a hit are left out; they make up all but 1.9% or so of the library.
Rtt109 Vps75 = blocks Candida albicans Rtt109/Vps75 acetyltransferase activity; AID 540336; purified Rtt109/Vps75, ThioGlo CoA-SH fluorescence, 4 h; Q5AAJ8; 0.16% of 330,000 active; inhibition, % at 34.9 µM;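 active means inhibition of at least 50% in every replicate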
Efflux pump mplx = blocks antifungal efflux pumps in multiplex yeast assay; S. cerevisiae Candida pump triplex, Nile Red efflux; 0.44% of 330,000 active; inhibition, % at 10 µM; AID 485275;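 active means plate passing quality check with inhibition over a set limit, or well fluorescence over plate mean plus 4 SD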;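 further: Nile Red retained in pooled yeast measured as flow cytometry median fluorescence; 0% = buffer negative control and 100% = Enniatin B positive control; higher means more Nile Red kept so more efflux inhibition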
FGF22 binding = shifts melting point of recombinant human FGF22; activity (Tm shift, normalised), % at 9.99 µM; 1.5% of 340,000 active; recombinant FGF22 thermal shift, SYPRO orange fluorescence; percent of sucrose octasulfate shift, DMSO zero;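 active means mean Tm shift, scaled 0 neutral to 100 positive control, at about 1.3% or above, every replicate too, limit read from the data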
Target sequence (Q9HCT0 whole entry, looked up): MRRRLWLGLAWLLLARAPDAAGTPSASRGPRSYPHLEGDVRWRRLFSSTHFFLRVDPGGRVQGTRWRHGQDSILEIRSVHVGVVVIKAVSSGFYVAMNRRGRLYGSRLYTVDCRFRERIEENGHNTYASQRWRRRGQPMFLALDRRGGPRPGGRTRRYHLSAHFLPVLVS
ASAP1 GAP inh = inhibitors of human ASAP1 ArfGAP activity. Q9ULH1. ASAP1-stimulated ARF1 GTP hydrolysis, GDP FP detection. inhibition, % at 16.5 µM. 0.19% of 360,000 active; in the data active means inhibition above about 25%;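 further: 0% = vehicle with enzyme and substrate and 100% = no enzyme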
ARFGAP1 inhibitor = inhibits rat ARF GTPase activating protein 1; Q62848; Arfgap1-stimulated ARF1 GTP hydrolysis, GDP FP detection; inhibition, % at 16.5 µM; 0.26% of 360,000 active;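 active means inhibition above a per-plate limit, mean inhibition of low control wells plus 3 SD, cut at about 25% in these data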;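 further: 0% = DMSO wells with enzyme and 100% = wells lacking Arfgap1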
Target sequence (Q62848 1-136 limits assumed): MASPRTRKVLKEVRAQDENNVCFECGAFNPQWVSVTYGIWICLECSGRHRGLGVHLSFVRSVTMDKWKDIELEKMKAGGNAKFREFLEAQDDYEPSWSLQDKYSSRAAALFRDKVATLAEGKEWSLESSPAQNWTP
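Repeats: one replicate per compound; assay system: rat Arfgap1 catalytic domain, aa 1-136; times: enzyme reaction 120 min at 25 °C after 20 min preincubation; detection: FP of antibody-bound GDP Alexa 633 tracer, ex 620/em 688 nm; benchmarks: high control wells lacking Arfgap1, low control full reaction with DMSO; reagent: human ARF1(Δ1-17)-GTP substrate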
The depositor's hits bear a star.

For COc1ccc(C(=O)NC(=S)Nc2cc3oc4ccccc4c3cc2OC)cc1 the results were Rtt109 Vps75 0, Efflux pump mplx 0, FGF22 binding 44*, ASAP1 GAP inh -2 and ARFGAP1 inhibitor -1.
Screening CN(C)S(=O)(=O)c1ccc(C(=O)NCC(=O)N/N=C/c2ccccc2)cc1 returned Efflux pump mplx 0, FGF22 binding 44*, ASAP1 GAP inh -4 and ARFGAP1 inhibitor 3.
C=CCn1c(SCC(=O)c2ccc(O)c(O)c2)nnc1-c1cccnc1 was read as Rtt109 Vps75 0, Efflux pump mplx 0, FGF22 binding -1, ASAP1 GAP inh -15 and ARFGAP1 inhibitor 6.
Cn1cccc1C(=O)NC(=O)CSc1cccc[n+]1[O-] was read as Rtt109 Vps75 13, Efflux pump mplx 0, ASAP1 GAP inh -5 and ARFGAP1 inhibitor -5.
For CC12CCC(CC1O)C2C(=O)O (configuration not stated) the results were FGF22 binding 43*, ASAP1 GAP inh -11 and ARFGAP1 inhibitor -3.
`C[C@H]1CCCCO[C@@H](CN(C)CC2CCCCC2)[C@@H](C)CN([C@@H](C)CO)C(=O)c2cc(NC(=O)Nc3ccc4c(c3)OCO4)ccc2O1` gave FGF22 binding 1.7*.
`O=C(c1ccccc1)c1cc[n+]([O-])cc1` gave Rtt109 Vps75 20, Efflux pump mplx 0, ASAP1 GAP inh 2 and ARFGAP1 inhibitor 10.
Screening O=C(NCCc1cccs1)c1ccc(CS(=O)Cc2cccc(Cl)c2)o1 (configuration not stated) returned FGF22 binding 43*, ASAP1 GAP inh -7 and ARFGAP1 inhibitor 3.
For COCC#Cc1cnc2c(c1)C(=O)N([C@@H](C)CO)C[C@H](C)[C@H](CN(C)C(=O)C1CCOCC1)O2 the results were FGF22 binding 0.
COC(=O)C1C/C(=N\NS(=O)(=O)c2ccc(C)cc2)c2sccc2C1 (configuration not stated) was read as Rtt109 Vps75 4, Efflux pump mplx 0, ASAP1 GAP inh -8 and ARFGAP1 inhibitor 8.
Screening O=C(NCc1nc2ccccc2[nH]1)c1ccc([N+](=O)[O-])cc1 returned Rtt109 Vps75 -4, Efflux pump mplx 0, FGF22 binding 0, ASAP1 GAP inh -7 and ARFGAP1 inhibitor -3.
For Cc1ccc(CN2CCN(Cc3cnc(C)s3)CC2CCO)o1 (configuration not stated) the results were Rtt109 Vps75 -10, Efflux pump mplx 0, FGF22 binding 44*, ASAP1 GAP inh -4 and ARFGAP1 inhibitor 0.
Screening CC(O)CNCc1ccc(Cl)cc1Cl (configuration not stated) returned Rtt109 Vps75 -1, Efflux pump mplx 0, FGF22 binding 45*, ASAP1 GAP inh 14 and ARFGAP1 inhibitor 18.
Screening CCN1CCN(C(=O)CSc2cc(=O)n(C)c3ccccc23)CC1 returned Rtt109 Vps75 3, Efflux pump mplx 0, FGF22 binding 0, ASAP1 GAP inh 2 and ARFGAP1 inhibitor -3.
`Cc1ccc(/C=C/S(=O)(=O)NCC(=O)O)cc1` gave Rtt109 Vps75 -1, Efflux pump mplx 0, FGF22 binding 43*, ASAP1 GAP inh -6 and ARFGAP1 inhibitor 3.
CCCCC1CCC(C(=O)OCC(=O)Nc2ccc(S(N)(=O)=O)cc2)CC1 (configuration not stated) was read as Rtt109 Vps75 0, Efflux pump mplx 0, ASAP1 GAP inh 3 and ARFGAP1 inhibitor 5.
CCN(CC)S(=O)(=O)c1ccc(N2CCOCC2)c(NC(=O)COc2ccccc2C#N)c1 was read as Rtt109 Vps75 -7, Efflux pump mplx 0, FGF22 binding 0, ASAP1 GAP inh 37* and ARFGAP1 inhibitor 9.
`Nc1c(Br)cc(Br)c2c1C(=O)c1c(cccc1S(=O)(=O)O)C2=O` gave Rtt109 Vps75 4, FGF22 binding 44*, ASAP1 GAP inh -6 and ARFGAP1 inhibitor 2.
`CC(=O)Nc1nnc(CCS(=O)(=O)c2ccc(C)c(C)c2)s1` gave Rtt109 Vps75 59*, Efflux pump mplx 0, FGF22 binding 0, ASAP1 GAP inh 11 and ARFGAP1 inhibitor -9.
C[C@H]1CN([C@@H](C)CO)C(=O)c2cc(C#CC3(O)CCCC3)cnc2O[C@H]1CN(C)C(=O)CN(C)C was read as FGF22 binding 0.
C[C@@H]1CC2=C(C(=O)OC(C)(C)O2)[C@H](c2ccc(F)cc2)O1 was read as FGF22 binding 0, ASAP1 GAP inh -8 and ARFGAP1 inhibitor -6.
Screening CC(C)CNC(=O)c1cccc2c(-c3ccc(F)c(F)c3)coc12 returned FGF22 binding 0, ASAP1 GAP inh 10 and ARFGAP1 inhibitor -7.
Screening N#Cc1ccc(OCCOCCNC2CCCC2)cc1 returned Rtt109 Vps75 -3, Efflux pump mplx 0, FGF22 binding 44*, ASAP1 GAP inh 8 and ARFGAP1 inhibitor -3.
For Cc1ccccc1N1C(S)=C(C#N)C(=O)NC1c1cccs1 (configuration not stated) the results were Rtt109 Vps75 active, Efflux pump mplx 0, ASAP1 GAP inh 19 and ARFGAP1 inhibitor 4.
`C[C@@H]1CCCCO[C@@H](CN(C)S(=O)(=O)c2ccccc2)[C@H](C)CN([C@@H](C)CO)C(=O)c2cc(NC(=O)Nc3ccccc3)ccc2O1` gave FGF22 binding 2.0*.
For Cc1nnc(N2C(=O)c3cccc4c([N+](=O)[O-])ccc(c34)C2=O)s1 the results were Rtt109 Vps75 6, Efflux pump mplx 2.1*, FGF22 binding 0, ASAP1 GAP inh -10 and ARFGAP1 inhibitor 2.
For COc1cc2nc3n(c(=O)c2cc1OC)-c1cc2ccccc2cc1C(=O)NC3CC(C)C (configuration not stated) the results were FGF22 binding 43*, ASAP1 GAP inh -1 and ARFGAP1 inhibitor 3.
Cc1ccc(NC(=O)c2cnccn2)cc1S(=O)(=O)N1CCCCCC1 was read as Rtt109 Vps75 -3, Efflux pump mplx 0, FGF22 binding 43*, ASAP1 GAP inh -12 and ARFGAP1 inhibitor -1.
O=C(Nc1ccc(OCC(F)(F)C(F)F)c(C(F)(F)F)c1)c1ccc(Cl)cc1 was read as Rtt109 Vps75 8, Efflux pump mplx 0, ASAP1 GAP inh 1 and ARFGAP1 inhibitor 10.
`Cc1cc(C)n(-c2ncnc3ccccc23)n1` gave Rtt109 Vps75 6, Efflux pump mplx 0, FGF22 binding 43*, ASAP1 GAP inh 14 and ARFGAP1 inhibitor 12.
O=C(Nc1scc(-c2ccccc2)c1C(=O)O)c1ccccc1Cl was read as Rtt109 Vps75 -4, Efflux pump mplx 0, FGF22 binding 37*, ASAP1 GAP inh 5 and ARFGAP1 inhibitor 5.
